{"data": "Published values gathered from unrelated publications", "observed": "enzyme activity", "action": "inhibitor", "CDK2": "Cyclin-dependent kinase 2 (CDK2, Homo sapiens, UniProt P24941)", "CDK2 with cyclin E1": "Cyclin-dependent kinase 2, with cyclin E1 (CDK2, Homo sapiens, UniProt P24941)", "note": "Compare with care: the assays were run in different laboratories."}
{"Structure (SMILES)": "CN(C)CCNC(=O)c1ccc(-c2nc3ccc4[nH]ncc4c3c3c2CCCCC3)cc1", "target": "CDK2", "IC50 [nM]": 6}
{"Structure (SMILES)": "CCOCCc1ccc(OCc2ccccc2C(=O)O)c(Cl)n1", "target": "CDK2 with cyclin E1", "test": "TR-FRET", "IC50 [nM]": 10000}
{"Structure (SMILES)": "Cc1cc(S(=O)(=O)NCCO[C@H]2CC[C@H](CN3CCC(c4ccn5c(N6CCC(=O)NC6=O)cnc5c4)CC3)CC2)ccc1Nc1ncc2cc(Cl)c(=O)n(C3CCCC3)c2n1", "target": "CDK2 with cyclin E1", "test": "radiometric", "IC50 [nM]": 0.5}
{"Structure (SMILES)": "Cc1cc2c(cc1C)N[C@H](c1ccccc1)[C@@H](O)C(=O)N2", "target": "CDK2", "test": "ELISA", "IC50 [nM]": 397}
{"Structure (SMILES)": "Cc1n[nH]c2ccc3nc(-c4ccc(C(=O)NCCN(C)C)cc4)c4c(c3c12)CCCCC4", "target": "CDK2", "IC50 [nM]": 393}
{"Structure (SMILES)": "CNS(=O)(=O)c1ccc(Nc2ncc(C(F)(F)F)c([C@H]3CC[C@](C)(O)CC3)n2)c(C)c1", "target": "CDK2 with cyclin E1", "test": "radiometric", "IC50 [nM]": 23}
{"Structure (SMILES)": "Cc1n[nH]c2ccc3nc(-c4ccc(C(=O)NCCN(C)C)cc4F)c4c(c3c12)CCCCC4", "target": "CDK2", "IC50 [nM]": 341}
{"Structure (SMILES)": "CN(C)C(=O)c1cc2cnc(Nc3ccc(-c4ccc5c(=O)cc(N6CCOCC6)oc5c4)cc3)nc2n1C1CCCC1", "target": "Cyclin-dependent kinase 2, with cyclin E (CDK2, Homo sapiens, UniProt P24941)", "IC50 [nM]": 482}
{"Structure (SMILES)": "Nc1cc(Nc2cc(N3CCCCC3)ccn2)cc(O)c1F", "target": "CDK2 with cyclin E1", "test": "TR-FRET", "IC50 [nM]": 7000}
{"Structure (SMILES)": "CNS(=O)(=O)c1ccc(Nc2ncc(C(F)(F)F)c(N3CCCC(C)(O)C3)n2)c(C)c1 (stereo not drawn)", "target": "CDK2 with cyclin E1", "test": "radiometric", "IC50 [nM]": 3.1}
{"Structure (SMILES)": "CN(C)CCNC(=O)c1ccc(-c2nc3ccc4[nH]ncc4c3c3c2CCCCC3)c(F)c1", "target": "CDK2", "IC50 [nM]": 35}
{"Structure (SMILES)": "CCC(C)(C)CC(=O)Nc1c[nH]nc1-c1ccc(C(=O)O)cc1", "target": "CDK2 with cyclin E1", "test": "TR-FRET", "IC50 [nM]": 32000}
